Results from ChEMBL document CHEMBL2385005, “Binding mechanism of the farnesoid X receptor marine antagonist suvanine reveals a strategy to forestall drug modulation on nuclear receptors. Design, synthesis, and biological evaluation of novel ligands” (J Med Chem, 2013).
The source made the active and inactive calls. The calls are words filed in the database; no cut-off is given here.

How the values were obtained:
[1] = target: T1, Bile acid receptor (Homo sapiens) (UniProt Q96RI1); experiment: Antagonist activity at FXR (unknown origin) expressed in human HepG2 cells co-expressing RXR assessed as inhibition of CDCA-induced SHP gene expression at 50 uM after 18 hrs by RT-PCR analysis; format: cell-based
T1 sequence (whole entry): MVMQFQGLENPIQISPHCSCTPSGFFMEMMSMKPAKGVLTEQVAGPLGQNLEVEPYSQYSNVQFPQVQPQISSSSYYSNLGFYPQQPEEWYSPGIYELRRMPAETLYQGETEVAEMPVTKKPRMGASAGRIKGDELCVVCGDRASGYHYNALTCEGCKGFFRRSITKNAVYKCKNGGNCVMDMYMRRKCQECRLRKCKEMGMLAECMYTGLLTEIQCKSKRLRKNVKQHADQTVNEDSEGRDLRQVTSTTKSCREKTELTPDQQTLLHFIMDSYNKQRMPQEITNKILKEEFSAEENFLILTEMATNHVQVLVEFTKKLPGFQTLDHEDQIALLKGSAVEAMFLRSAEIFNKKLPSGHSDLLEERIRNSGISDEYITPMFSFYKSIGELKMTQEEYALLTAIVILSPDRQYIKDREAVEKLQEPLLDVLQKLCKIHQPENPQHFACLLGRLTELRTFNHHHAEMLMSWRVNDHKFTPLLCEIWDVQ
In short: (§1)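 HepG2 cells (1 × 10^6) were starved 24 h at 37 °C in E-MEM with 1% FBS. They were then primed 18 h with compound alone at 10 μM, or with 10 μM CDCA plus compound at 50 μM. Total RNA was extracted with TRIzol, DNase-treated and random-primed reverse-transcribed. 25 ng template was amplified by SYBR Green qPCR (0.2 μM primers, 40 cycles) in triplicate.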

[2] = target: T2, Bile acid receptor (Homo sapiens, UniProt Q96RI1); experiment: (§2) Antagonist activity at FXR (unknown origin) expressed in human HepG2 cells co-expressing RXR assessed as inhibition of CDCA-induced transactivation after 18 hrs by luciferase reporter gene assay; format: cell-based
T2 sequence (Q96RI1 whole entry): T1 sequence (whole entry)
In short: (§3)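 HepG2 cells (in MEM, 10% FBS, 37 °C) were plated at 1 × 10^5 cells/well. They were transfected with 150 ng pSG5-FXR, 150 ng pSG5-RXR, 200 ng pCMV-βgal and 500 ng p(hsp27)-TK-LUC (IR1 element). At 24 h they were stimulated 18 h with compound alone (10 μM, or 1–50 μM series) or with compound (50 μM, or 1–50 μM series) plus 10 μM CDCA. Luciferase was normalized to β-galactosidase activity.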

[3] = target: T1, Bile acid receptor (Homo sapiens); experiment: Antagonist activity at FXR (unknown origin) expressed in human HepG2 cells co-expressing RXR assessed as inhibition of CDCA-induced OSTalpha gene expression at 50 uM after 18 hrs by RT-PCR analysis; format: cell-based; in short: as §1
[4] = target: T3, Nuclear receptor subfamily 1 group I member 2 (Homo sapiens, UniProt O75469); experiment: Agonist activity at PXR (unknown origin) transfected in human HepG2 cells co-expressing RXR assessed as CYP3A4 expression at 10 uM after 18 hrs by luciferase reporter gene assay; conditions: hepg2, 18 h
T3 sequence (O75469 whole entry): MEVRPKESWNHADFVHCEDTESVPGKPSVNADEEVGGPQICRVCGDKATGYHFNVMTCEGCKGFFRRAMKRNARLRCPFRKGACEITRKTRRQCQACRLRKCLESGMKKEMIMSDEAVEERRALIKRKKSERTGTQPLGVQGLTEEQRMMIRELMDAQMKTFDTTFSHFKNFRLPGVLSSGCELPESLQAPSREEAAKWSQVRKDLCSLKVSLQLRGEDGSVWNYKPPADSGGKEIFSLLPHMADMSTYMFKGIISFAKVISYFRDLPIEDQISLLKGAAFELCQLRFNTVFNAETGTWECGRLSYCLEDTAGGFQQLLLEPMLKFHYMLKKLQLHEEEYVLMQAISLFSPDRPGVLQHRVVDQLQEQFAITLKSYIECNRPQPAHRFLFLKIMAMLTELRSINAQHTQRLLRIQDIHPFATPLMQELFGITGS

[5] = target: Peroxisome proliferator-activated receptor gamma (Homo sapiens) (UniProt P37231); experiment: Agonist activity at PPARgamma LBD (unknown origin) transfected in human HepG2 cells co-expressing GAL4-DBD at 10 uM after 18 hrs by luciferase reporter gene assay
[6] = target: T4, Oxysterols receptor LXR-alpha (Homo sapiens) (UniProt Q13133); experiment: Agonist activity at LXRalpha LBD (unknown origin) transfected in human HepG2 cells co-expressing GAL4-DBD at 10 uM after 18 hrs by luciferase reporter gene assay; format: cell-based
T4 sequence (whole entry): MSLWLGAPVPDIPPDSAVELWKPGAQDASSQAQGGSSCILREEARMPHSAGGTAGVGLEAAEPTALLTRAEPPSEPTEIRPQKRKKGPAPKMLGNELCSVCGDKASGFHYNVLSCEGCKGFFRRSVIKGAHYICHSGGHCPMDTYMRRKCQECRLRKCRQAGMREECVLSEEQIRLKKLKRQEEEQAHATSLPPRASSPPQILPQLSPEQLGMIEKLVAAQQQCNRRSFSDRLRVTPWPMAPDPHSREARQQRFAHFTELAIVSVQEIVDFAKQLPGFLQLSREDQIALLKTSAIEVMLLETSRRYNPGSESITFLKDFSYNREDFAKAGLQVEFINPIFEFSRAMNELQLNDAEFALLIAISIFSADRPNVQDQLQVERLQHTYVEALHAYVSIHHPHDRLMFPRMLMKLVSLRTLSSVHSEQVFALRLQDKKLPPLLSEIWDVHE
In short: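 HepG2 cells were transiently transfected with 500 ng p(UAS)5XTKLuc, 200 ng pCMV-β-galactosidase and a GAL4-DBD–LXRα LBD vector. At 48 h post-transfection they were stimulated 18 h with compound at 10 μM or the reference agonist. Luciferase was read. Data are mean ± SE of three experiments.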

[7] = target: T1, Bile acid receptor (Homo sapiens); experiment: as §2; format: cell-based; in short: as §3
[8] = target: T1, Bile acid receptor (Homo sapiens); experiment: Antagonist activity at FXR (unknown origin) expressed in human HepG2 cells assessed as inhibition of 6-ECDCA-induced NCoR binding to chromatin at 15 uM after 18 hrs by chromatin immunoprecipitation assay; format: cell-based
In short: (§4)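 HepG2 cells (10 × 10^6) were serum-starved 24 h, then treated 18 h with 6-ECDCA 5 μM alone or with compound 15 μM. Cells were crosslinked with 1% formaldehyde for 10 min and quenched with 125 mM glycine. Sonicated chromatin was immunoprecipitated overnight at 4 °C with anti-FXR, anti-Src1, anti-NCoR or IgG. OSTα promoter DNA was measured by qPCR as 2^−ΔΔCt versus input and unstimulated IgG.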

[9] = target: T1, Bile acid receptor (Homo sapiens); experiment: Antagonist activity at FXR (unknown origin) expressed in human HepG2 cells co-expressing RXR assessed as inhibition of CyP7alpha1 gene expression at 50 uM after 18 hrs by RT-PCR analysis; format: cell-based; in short: as §1
[10] = target: T1, Bile acid receptor (Homo sapiens); experiment: Antagonist activity at FXR (unknown origin) expressed in human HepG2 cells assessed as inhibition of 6-ECDCA-induced FXR/Src-1-mediated transcription activation complex formation at 15 uM after 18 hrs by chromatin immunoprecipitation assay; format: cell-based; in short: as §4
[11] = target: T1, Bile acid receptor (Homo sapiens); experiment: Transactivation of FXR (unknown origin) expressed in human HepG2 cells co-expressing RXR assessed as beta-galactosidase activity at 10 uM after 18 hrs by luciferase reporter gene assay; format: cell-based; in short: as §3
[12] = target: T1, Bile acid receptor (Homo sapiens); experiment: Antagonist activity at FXR (unknown origin) expressed in human HepG2 cells co-expressing RXR assessed as inhibition of CDCA-induced transactivation at 50 uM after 18 hrs by luciferase reporter gene assay; format: cell-based; in short: as §3
[13] = target: T1, Bile acid receptor (Homo sapiens); experiment: Transactivation of FXR (unknown origin) expressed in human HepG2 cells co-expressing RXR assessed as beta-galactosidase activity at 50 uM after 18 hrs by luciferase reporter gene assay; format: cell-based; in short: as §3
[14] = target: T1, Bile acid receptor (Homo sapiens); experiment: Transactivation of FXR (unknown origin) expressed in human HepG2 cells co-expressing RXR assessed as beta-galactosidase activity at 50 uM after 18 hrs by luciferase reporter gene assay relative to CDCA; format: cell-based; in short: as §3
[15] = target: T2, Bile acid receptor; experiment: Transactivation of FXR (unknown origin) expressed in human HepG2 cells co-expressing RXR assessed as beta-galactosidase activity after 18 hrs by luciferase reporter gene assay; format: cell-based; in short: as §3
[16] = target: T1, Bile acid receptor (Homo sapiens); experiment: Agonist activity FXR (unknown origin) expressed in human HepG2 cells co-expressing RXR assessed as effect on OSTalpha mRNA level […] after 18 hrs by RT-PCR analysis; format: cell-based; in short: as §1
[17] = target: T1, Bile acid receptor (Homo sapiens); experiment: Agonist activity FXR (unknown origin) expressed in human HepG2 cells co-expressing RXR assessed as effect on SHP mRNA level at […] after 18 hrs by RT-PCR analysis; format: cell-based; in short: as §1
[18] = target: T1, Bile acid receptor (Homo sapiens); experiment: Agonist activity FXR (unknown origin) expressed in human HepG2 cells co-expressing RXR assessed as effect on CyP7alpha1 mRNA level […] after 18 hrs by RT-PCR analysis; format: cell-based; in short: as §1

| SMILES | inhibition [1] | EC50 [2] | inhibition [3] | Activity [4] | Activity [5] | Activity [6] | inhibition [12] | Activity [13] | also measured |
| --- | --- | --- | --- | --- | --- | --- | --- | --- | --- |
| CC1(C)CCC[C@]2(C)[C@H]3CC[C@H](O)[C@H](CCc4ccoc4)[C@@]3(C)CC[C@@H]12 | Active | 25 µM | Active | Active | inactive | inactive |  |  |  |
| CC1(C)CCC[C@]2(C)[C@H]3CC/C(=C\OS(=O)(=O)[O-])[C@H](CCc4ccoc4)[C@@]3(C)CC[C@@H]12.[Na+] [SUVANINE'S SODIUM SALT] | Active | 24 µM | Active | Active | inactive | inactive | Active |  | inhibition [7]: Dose-dependent effect; inhibition [8]: inactive; Activity [9]: Active; inhibition [10]: Active; Activity [11]: inactive |
| CC1(C)CCC[C@]2(C)C3CC[C@@]4(C=O)[C@@H]5OC(=O)C=C5CC[C@@H]4[C@@]3(C)CC[C@@H]12 (single isomer, unassigned) | Active |  | Active |  |  |  | Active |  |  |
| CC1(C)CCC[C@]2(C)[C@H]3CC[C@H](/C=C/C(=O)O)[C@H](CCc4ccoc4)[C@@]3(C)CC[C@@H]12 |  |  |  |  |  |  |  | Active |  |
| COC(=O)CC[C@H]1C(=O)CC[C@H]2[C@]1(C)CC[C@H]1C(C)(C)CCC[C@]21C | Active |  | Active |  |  |  |  |  |  |
| CC1(C)CCC[C@]2(C)[C@H]3CC[C@@H](CCCO)[C@H](CCc4ccoc4)[C@@]3(C)CC[C@@H]12 |  |  |  | Active | inactive | inactive |  | Active | Efficacy [14]: 21.5%; EC50 [15]: 30 µM; Activity [16]: Active; Activity [17]: Active; Activity [18]: Active |
